SMILES strings stand for the structures.

A short description of this data set: Toxicity liver stage against HepG2, at 10uM. Format: cell-based. Also noted: test concentration 10 uM, cell line HepG2-A16-CD81EGFP. The settings on record: human, HepG2-A16-CD81EGFP cells; read-out: INHIBITION
An outline of the steps:
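Uninfected HepG2-A16-CD81EGFP cells, 3 × 10^3 per well, 1536-well, plated on prespotted compound at 10 μM final, parasite-free screening media added to match infected plates; puromycin 10 μM positive, DMSO 0.5% negative; run in parallel with 48 h PbLuc assay at 37 °C, 5% CO2; viability by CellTiter-Glo luminescence, normalized to controls.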
Turning to `COc1cccc(CNC(=O)N2CCN(Cc3cc(C)on3)CC2)c1`, the cytotoxicity at 10 µM is -1.58%.

As for `Cc1[nH]ncc1CCCNC(=O)N1CCN2CCCCC2C1` (stereo unspecified), the cytotoxicity at 10 µM amounted to 5.8%.

Regarding `CC(O)c1cn(CC2CCN(C(=O)c3cscn3)CC2)nn1` (stereo unspecified), the cytotoxicity at 10 µM was 1.83%.

As to `CCOc1ccccc1-n1c(C2CCC2)n[nH]c1=O`, the cytotoxicity at 10 µM is 4.18%.

On to `CC(Nc1ccc(CN2CCCC2=O)cc1)c1ccc(C#N)cc1` (stereo unspecified), for which the cytotoxicity at 10 µM came out at 6.29%.

`COCCO[C@H]1CCN(C(=O)c2cnoc2C)[C@H]1Cc1cnn(C)c1`: the cytotoxicity at 10 µM was -69.6%.

Turning to `COc1cccc(CCNCc2c(C)nn(C)c2N(C)C)c1`, the cytotoxicity at 10 µM was -1.6%.

Turning to `COc1ccc(CNC(C)c2cccc(Cl)c2)c(OC)c1OC` (stereo unspecified), the cytotoxicity at 10 µM amounted to 14%.

Regarding `O=C1COC2(CCN(Cc3cccs3)CC2)CN1c1cncnc1`, the cytotoxicity at 10 µM was -124%.

For the compound `Cc1cc(C)n(CC2CCCN2CCc2ccncc2)n1` (stereo unspecified), the cytotoxicity at 10 µM was -15.5%.

With `CCN(CC1CCOC1)C(=O)CCc1nc(C(C)(C)C)no1` (stereo unspecified), the cytotoxicity at 10 µM was -1.26%.

For the compound `CC(C)NC(=O)C1CN(C(=O)N2CCCC2)CC12CCOCC2` (stereo unspecified), the cytotoxicity at 10 µM was 1.08%.

On to `Cc1cc(C(F)(F)F)nc(C2COCCN2S(C)(=O)=O)n1` (stereo unspecified), for which the cytotoxicity at 10 µM is -2.6%.

Regarding `CC(NC(=O)N(C)Cc1ccncc1)c1cn(-c2ccccc2)nn1` (stereo unspecified), the cytotoxicity at 10 µM is -47.7%.

Turning to `COc1cc(OC)cc(C2SCC(=O)Nc3ccsc32)c1` (stereo unspecified), the cytotoxicity at 10 µM is -1.16%.

In the case of `COc1ncccc1CN1CC[C@H]2O[C@H](c3nnc(C)o3)CC[C@H]21`, the cytotoxicity at 10 µM turned out to be 15.1%.

For `Cc1ccc(CN2CCC(O)(Cn3nc(-c4cccs4)oc3=O)CC2)o1`, the cytotoxicity at 10 µM was 8.52%.

In the case of `O=S(=O)(NCCSc1nccn1C1CC1)c1ccccc1`, the cytotoxicity at 10 µM was -9.34%.

Regarding `CCN(C)S(=O)(=O)NCC(O)c1cc2ccccc2s1` (stereo unspecified), the cytotoxicity at 10 µM was -8.26%.

With `Cc1nc(CN2C(=O)COC3(CCN(Cc4nccs4)CC3)C2C)cs1` (stereo unspecified), the cytotoxicity at 10 µM is -10.4%.

With `CC(C)c1nc(C(=O)N2CCCC(N)CC2)cs1` (stereo unspecified), the cytotoxicity at 10 µM was -2.56%.

Turning to `COc1ccc(CN2C[C@@H](F)[C@@H](OCc3nc4ccccc4[nH]3)C2)cn1`, the cytotoxicity at 10 µM was -2.59%.

With `CC(NC(=O)CSCC#N)c1ccccc1` (stereo unspecified), the cytotoxicity at 10 µM was -5.9%.

Turning to `Cn1nc(CNC(=O)C2CCCCC2)cc1C1CC1`, the cytotoxicity at 10 µM was -4.56%.

`Cn1cc(N2C[C@@H]3CN(CC4CCOCC4)C[C@@H]3C2=O)cn1`: the cytotoxicity at 10 µM was determined as 11.1%.

In the case of `Cn1nccc1C(=O)N1CCN(C(=O)C2CC2)[C@@H]2CS(=O)(=O)C[C@@H]21`, the cytotoxicity at 10 µM was found to be 3.11%.

`CNC(=O)CNCC1(O)CCCN(Cc2ccc(F)c(F)c2)C1=O` (stereo unspecified): the cytotoxicity at 10 µM was -9.88%.

For `CCc1noc(C(C)N2CCN(C(=O)CN3CCOCC3)CC2)n1` (stereo unspecified), the cytotoxicity at 10 µM was -9.17%.

On to `COc1ccc(S(=O)(=O)NC2(CC(N)=O)CCC2)cc1`, for which the cytotoxicity at 10 µM worked out at 11.7%.

On to `c1ccc(OCCCn2ccnc2-c2cn(C3CCNCC3)nn2)cc1`, for which the cytotoxicity at 10 µM is -18.1%.

`COCCN1CC(C(=O)N(C)Cc2cc(-c3cccnc3)no2)CC1=O` (stereo unspecified): the cytotoxicity at 10 µM is -1.99%.

With `Cn1cc2c(n1)C(CNC(=O)Cc1ccsc1)OCC2` (stereo unspecified), the cytotoxicity at 10 µM came out at 0.175%.

In the case of `CC(=O)Nc1cnc(-n2ccnc2)nc1`, the cytotoxicity at 10 µM was -1.25%.

With `CC(=O)NCC(=O)N1CCOC2(CCCN(c3ccc(C)nn3)C2)C1` (stereo unspecified), the cytotoxicity at 10 µM amounted to 0.876%.

Consider `CCn1nc(C)c(C(=O)N2C[C@@H](CN(C)C)[C@@H](CO)C2)c1C`, for which the cytotoxicity at 10 µM was 0.44%.

Consider `NC(=O)N1CCC(NCc2cc(Br)ccc2Cl)CC1`, for which the cytotoxicity at 10 µM was -6.43%.

Consider `Cc1ncc(-c2ccccn2)c(CCNC(=O)CCC2CCCO2)n1` (stereo unspecified), for which the cytotoxicity at 10 µM worked out at 11.7%.

As for `Cc1nc(CO[C@@H]2CN(Cc3cccnc3)[C@@H]3COC[C@@H]32)cs1`, the cytotoxicity at 10 µM was 5.05%.

Regarding `O=C(c1ccccn1)N1C[C@@H]2OCC(=O)N(CC3CCCCC3)[C@@H]2C1`, the cytotoxicity at 10 µM is -2.86%.

For `CN(Cc1ccc(F)cc1)CC1(O)CCN(C(=O)c2cccn2C)C1` (stereo unspecified), the cytotoxicity at 10 µM was -3.19%.

Take `Cc1cccc(C(=O)N2CCN(C)CC2)c1NC(=O)c1ccncc1`: the cytotoxicity at 10 µM is -10.8%.

`CC(=O)Nc1ccc(C(=O)N2CCSCC2c2ccc(C)o2)cc1` (stereo unspecified): the cytotoxicity at 10 µM worked out at 11.4%.

As for `Cn1cccc1C(=O)N1CCC2(CCCN2c2ncccn2)CC1`, the cytotoxicity at 10 µM came to 6.07%.

With `COc1ccc(F)c(CN2CCCC(O)(CNC3CCCCC3)C2=O)c1` (stereo unspecified), the cytotoxicity at 10 µM is 8.28%.

For `CC(C)Oc1ncccc1CNC(=O)N1CCSCC1`, the cytotoxicity at 10 µM was -11.8%.

On to `COCCOc1ccccc1C(=O)N1CCCC(c2cc(C)[nH]n2)C1` (stereo unspecified), for which the cytotoxicity at 10 µM was -22.6%.

`CCc1nc2c(s1)C(N(C)C(=O)c1csnn1)CCC2` (stereo unspecified): the cytotoxicity at 10 µM is -3.71%.

As for `CCc1ccsc1C(=O)N1CCS(=O)(=O)CC1`, the cytotoxicity at 10 µM was found to be 5.36%.

In the case of `Cc1ccc(N2CCCC(NCC(=O)Nc3cc(C)no3)C2)nn1` (stereo unspecified), the cytotoxicity at 10 µM came to 3.61%.

With `Cc1cnn(-c2cccc(N3CCN(c4cc(C)nc(C)n4)CC3)n2)c1`, the cytotoxicity at 10 µM is 7.82%.

Take `Cc1cc(C)n(-c2ccc(N3CCC4(CC3)OCCO4)nc2)n1`: the cytotoxicity at 10 µM is -4.84%.

On to `CC(C)[C@@H]1CN(Cc2ccccn2)C[C@H]1NS(=O)(=O)N(C)C`, for which the cytotoxicity at 10 µM is -0.869%.

`Cn1nc(-c2cccs2)cc1[C@H]1CN2CC[C@H]1C[C@@H]2CN`: the cytotoxicity at 10 µM came out at 5.88%.

For the compound `CC(=O)N1CCCN(Cc2ccon2)c2ccccc21`, the cytotoxicity at 10 µM stood at 0.616%.

In the case of `Cc1nc(-c2ccc(NCCc3ccc(O)cc3)nc2)[nH]c(=O)c1C`, the cytotoxicity at 10 µM worked out at 20.5%.

Take `NCC1Cc2cc(Oc3cc(F)c(CN4CCCC4)c(F)c3)ccc2O1` (stereo unspecified): the cytotoxicity at 10 µM is -8.97%.

As to `Cc1nc(O)cc([C@@H]2CN(C(=O)C3CC3)C[C@H]2c2ccccc2F)n1`, the cytotoxicity at 10 µM was 4.95%.

For `CCO[C@H]1CO[C@@]2(CCN(Cc3ccc4c(c3)OCO4)C2)C1`, the cytotoxicity at 10 µM came out at 0.493%.

For `Cc1nn(C)c(C)c1S(=O)(=O)NCC1(C(N)=O)CCOCC1`, the cytotoxicity at 10 µM was found to be 14.9%.

In the case of `COc1cccc(CN2CC(O)CN(C(=O)C(C)(C)C)CC2=O)c1OC` (stereo unspecified), the cytotoxicity at 10 µM was -57.6%.

Turning to `COc1ccc(C)cc1CN(CC(N)=O)C(C)C`, the cytotoxicity at 10 µM was -0.846%.

For `CN(Cc1ccc([S+](C)[O-])cc1)c1cncc(Br)c1` (stereo unspecified), the cytotoxicity at 10 µM was found to be 11.7%.

Consider `CSC(C)C(=O)NCCCc1cc(N)n(-c2ccccc2)n1` (stereo unspecified), for which the cytotoxicity at 10 µM came to 3.25%.

Turning to `CCc1nc(NS(=O)(=O)c2cc(C)ccc2Br)no1`, the cytotoxicity at 10 µM was 4.66%.

Regarding `CC(=O)N1CCCN(C(=O)NC(C)c2ccc(C)o2)CC1` (stereo unspecified), the cytotoxicity at 10 µM came to 2.72%.

As to `O=C(Cc1ccccn1)N1CCc2c(O)nc(-c3cnccn3)nc2C1`, the cytotoxicity at 10 µM was -27%.

Take `O=C(c1ccccn1)N1CCC2(CC1)C(=O)Nc1ccccc12`: the cytotoxicity at 10 µM was -145%.

For the compound `O=C(NCCC1=CCCCC1)C1CCCN(c2ccc3nncn3n2)C1` (stereo unspecified), the cytotoxicity at 10 µM was 4.01%.

As for `CCn1c(C(=O)N2CCCN(CC(N)=O)CC2)cc2ccccc21`, the cytotoxicity at 10 µM is -4.77%.

With `Cc1cc(C(=O)N2CCCC(C)C2)ccc1NCC(=O)N1CCOCC1` (stereo unspecified), the cytotoxicity at 10 µM is -0.153%.

Take `CC(C)CN1CCN(C(=O)c2cc(=O)c3ccccc3[nH]2)CC1`: the cytotoxicity at 10 µM is -4.92%.

Regarding `CCCSc1nn(CCN(C)C)c2nc3sc(C)c(CC)c3c(=O)n12`, the cytotoxicity at 10 µM is 16.4%.

In the case of `O=S(=O)(c1cccnc1)N1CCCCC1CCN1CCOCC1` (stereo unspecified), the cytotoxicity at 10 µM is -3.03%.

As for `CC(C)c1[nH]c2ncccc2c1CN1CCN(S(=O)(=O)N(C)C)CC1`, the cytotoxicity at 10 µM amounted to 3.33%.

Turning to `CC(C)(C)n1ncc2c(=O)[nH]c(NC3CC=CC3)nc21`, the cytotoxicity at 10 µM turned out to be 1.68%.

With `CC(C)(C)OC(=O)Cn1nc(C2CC2)cc(C(F)(F)F)c1=O`, the cytotoxicity at 10 µM is -8.96%.

As for `CCC(c1ccccc1)c1nn2c(CN(CC)CC)nnc2s1` (stereo unspecified), the cytotoxicity at 10 µM came to 7.79%.

Consider `O=C(NCCc1ccccc1)NCC(O)c1cccc(F)c1` (stereo unspecified), for which the cytotoxicity at 10 µM was -7.24%.

Take `CCOc1ccc(-c2nc(CN(C)Cc3c(C)noc3C)cs2)cc1`: the cytotoxicity at 10 µM was determined as 38.6%.

As for `COC1COC2(CCN(Cc3cccc(Cl)c3)CC2)C1` (stereo unspecified), the cytotoxicity at 10 µM is -1.31%.

`c1ccc(-c2ccc3nc(C4CCN(CC5CC5)CC4)nn3c2)cc1`: the cytotoxicity at 10 µM was -7.32%.

Consider `O=C(c1cnccn1)N1CCCC(Cn2cc(C3CC3)nn2)C1` (stereo unspecified), for which the cytotoxicity at 10 µM is -5.9%.

In the case of `CCS(=O)(=O)NCc1nc(C)cc(N2CCCCC2)n1`, the cytotoxicity at 10 µM was determined as 6.79%.

For `Cc1nc(C(=O)N2CCN(S(C)(=O)=O)CC2)c(-c2ccccc2)s1`, the cytotoxicity at 10 µM was found to be 3.23%.

In the case of `Cc1ccc(CN2C[C@@H]3COC[C@H](NS(C)(=O)=O)[C@@H]3C2)s1`, the cytotoxicity at 10 µM is 0.354%.

Turning to `O=C(NCCCn1cccn1)C1(c2ccc(Br)cc2)CC1`, the cytotoxicity at 10 µM is -0.0323%.

For the compound `CCCc1nc(C[S+]([O-])Cc2cn3cccc(C)c3n2)no1` (stereo unspecified), the cytotoxicity at 10 µM turned out to be 2.48%.

Regarding `O=C(c1ccncc1)N1CCC2(CCCN(c3ncc(F)cn3)C2)C1` (stereo unspecified), the cytotoxicity at 10 µM was -105%.

Consider `COC(=O)CCN(CC1CCCO1)C(=O)CCc1ccc(OC)cc1` (stereo unspecified), for which the cytotoxicity at 10 µM was found to be 7.39%.

As to `CCOc1ccc(Cl)cc1CNCCCn1ccnc1`, the cytotoxicity at 10 µM stood at 1.36%.

`CCc1cnc(CN(C)C(=O)NC2CCN(c3ccccc3)C2)s1` (stereo unspecified): the cytotoxicity at 10 µM was -2.12%.

`CCC1CN(Cc2nnc(C3CC3)o2)CCN1CCOC` (stereo unspecified): the cytotoxicity at 10 µM was 3.13%.

For the compound `NC(=O)CC1CCN(C(=O)CCOc2ccc(Cl)cc2)CC1`, the cytotoxicity at 10 µM is -7.98%.

For the compound `Cc1nn(C)c2ncnc(NCc3nncn3C3CCCCC3)c12`, the cytotoxicity at 10 µM is -10.2%.

Regarding `CC(C)N(Cc1ccc(C#N)cc1)C(=O)NCCNc1ncccn1`, the cytotoxicity at 10 µM was 3.78%.

Consider `Cc1cccc(-c2noc([C@@H]3C[C@@H](O)CN3CC3CCCCC3)n2)c1`, for which the cytotoxicity at 10 µM worked out at 6.41%.

For the origin of these results see ChEMBL document CHEMBL4513216, “Probing the Open Global Health Chemical Diversity Library for Multistage-Active Starting Points for Next-Generation Antimalarials” (ACS Infect Dis, 2020).
